# Assay results taken from ChEMBL document CHEMBL3580660, “Synthesis and Biological Evaluation of Novel Olean-28,13β-lactams as Potential Antiprostate Cancer Agents” (J Med Chem, 2015).
# Key:
# [1] = Acute toxicity in ICR mouse assessed as survival at 640 mg/kg, oral gavage on day 14; type: organism-based; conditions: in vivo
# Summary of the method: (§1)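 ICR mice of both sexes, 7 weeks old, held under SPF conditions. Each got one gavage dose (800, 640, 512, 409.6 or 327.8 mg/kg) or vehicle, n = 8 per group. Deaths were recorded at 1 h, 4 h, 3 d and 4–14 d. Behaviour, water and food intake, body weight and activity were followed to day 14. LD50 given with 95% confidence limits.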
# [2] = Acute toxicity in ICR mouse assessed as survival at 409.6 mg/kg, oral gavage on day 14; type: organism-based; conditions: in vivo; summary of the method: as §1
smiles,measurement,setting,value
CC1(C)CC[C@]23CC[C@@]4(C)[C@]5(C)CC[C@H]6C(C)(C)C(=O)C(C#N)=C[C@]6(C)C5=CC(=O)[C@@]4([C@@H]2C1)N(C1CCCCC1)C3=O,survival at 14 day,[1],25%
same,survival at 14 day,[2],88%
